Measured values from ChEMBL document CHEMBL1137633, “2,N6-disubstituted adenosine analogs with antitrypanosomal and antimalarial activities” (Antimicrob Agents Chemother, 2007).
Calls of active or inactive are those of the source. The rule behind the calls is not given here.

Key:
[1] = tested on: Trypanosoma cruzi; test: Trypanocidal activity against Trypanosoma cruzi Tulahuen C4 trypomastigotes infected in mouse macrophage by reporter dye assay; assay type: functional, organism-based
[2] = tested on: Plasmodium falciparum; test: Antiplasmodial activity against chloroquine and pyrimethamine-resistant Plasmodium falciparum K1 […] by reporter dye assay; assay type: functional, organism-based
[3] = tested on: Trypanosoma brucei rhodesiense; test: Trypanocidal activity against Trypanosoma brucei rhodesiense STIB 900 […] by reporter dye assay; assay type: functional, organism-based
[4] = tested on: Leishmania donovani; test: Antileishmanial activity against Leishmania donovani MHOMET-67/L82 amastigotes infected in mouse macrophage by reporter dye assay; assay type: functional, organism-based
[5] = Cytotoxicity against HEK293T cells after 16 hrs by alamar blue staining; assay type: cell-based; settings: Homo sapiens, HEK-293T
Procedure, shortened: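 HEK 293T cells were seeded at 3×10^4/well in DMEM with 10% newborn bovine serum, 2 mM L-glutamax and 1% penicillin-streptomycin, and left to adhere for 3 h at 37°C under 5% CO2. Medium with serial drug dilutions (500 to 0.24 μM in the added medium) was then given for 16 h. Resazurin followed for a further 24 h, read by fluorescence (ex 530/em 590 nm). IC50 values came from ≥3 independent experiments.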

[6] = tested on: Leishmania mexicana; test: Antiprotozoal activity against axenic Leishmania mexicana amastigotes by alamar blue fluorescent dye assay; assay type: functional, organism-based
[7] = tested on: Trypanosoma brucei brucei; test: Trypanostatic activity against Trypanosoma brucei brucei s427 by alamar blue fluorescent dye assay; assay type: functional; settings: read-out: ED50 (the source's name)
[8] = tested on: Trypanosoma brucei brucei; test: Trypanocidal activity against Trypanosoma brucei brucei s427 by alamar blue fluorescent dye assay; assay type: functional; settings: read-out: ED50 (the source's name)
[9] = tested on: Leishmania major; test: Leishmanicidal activity against Leishmania major promastigotes by alamar blue fluorescent dye assay; assay type: functional; settings: read-out: ED50 (the source's name)
[10] = tested on: L6; test: Cytotoxicity against rat L6 cells; assay type: cell-based
[11] = tested on: Trypanosoma brucei brucei; test: Inhibition of Trypanosoma brucei brucei 427 P1 transporter-mediated [3H]adenosine uptake by fluid scintillation counting in presence of 100 uM adenine
[12] = Inhibition of Trypanosoma brucei brucei 427 P2 transporter-mediated [3H]adenosine uptake by fluid scintillation counting in presence of 100 uM inosine
[13] = tested on: Leishmania major; test: Leishmanistatic activity against Leishmania major promastigotes by alamar blue fluorescent dye assay; assay type: functional; settings: read-out: ED50 (the source's name)
[14] = Inhibition of [3H]hypoxanthine uptake at Trypanosoma brucei brucei 427 H2 transporter expressed in human erythrocytes by fluid scintillation counting; assay type: cell-based
[15] = tested on: Trypanosoma brucei brucei; test: Biphasic antitrypanosomal activity against Trypanosoma brucei brucei s427 by alamar blue fluorescent dye assay; assay type: functional, organism-based

SMILES	IC50 [1] [µM]	IC50 [2] [µM]	IC50 [3] [µM]	IC50 [4] [µM]	further results
COc1nc(NCCC(c2ccccc2)c2ccccc2)c2ncn([C@@H]3O[C@H](CO)[C@@H](O)[C@H]3O)c2n1	< 30	> 10	36	< 30	–
OC[C@H]1O[C@@H](n2cnc3c(NC4CCCC4)nc(NC4CCCC4)nc32)[C@H](O)[C@@H]1O	–	> 10	0.4	–	IC50 [5]: > 500 µM; IC50 [6]: 9.01 µM; EC50 [7]: 0.166 µM; EC50 [8]: 15.7 µM; EC50 [9]: 9.07 µM; IC50 [10]: 97.3 µM; inhibition [11]: inactive; Ki [12]: 20 µM; EC50 [13]: 0.01 µM
OC[C@H]1O[C@@H](n2cnc3c(NC4CC4)nc(NC4CC4)nc32)[C@H](O)[C@@H]1O	–	> 10	172	–	–
OC[C@H]1O[C@@H](n2cnc3c(Nc4ccccc4)nc(NC4CCCC4)nc32)[C@H](O)[C@@H]1O	< 30	6.06	2.06	< 30	IC50 [10]: 36.3 µM
OC[C@H]1O[C@@H](n2cnc3c(N4CCCCC4)nc(NC4CCCC4)nc32)[C@H](O)[C@@H]1O	–	> 10	11.2	–	–
CCN(CC)CCCC(C)Nc1ccnc2cc(Cl)ccc12 (stereo not given) [CHLOROQUINE]	< 30	–	–	< 30	–
c1nc2nc(NC3CCCC3)nc(NC3CCCC3)c2[nH]1	–	–	–	–	IC50 [6]: 15.2 µM; EC50 [7]: 0.026 µM; EC50 [8]: 23.4 µM; EC50 [9]: 15.1 µM; Ki [14]: 33.4 µM; EC50 [13]: 0.015 µM
OC[C@H]1O[C@@H](n2cnc3c(NCCC(c4ccccc4)c4ccccc4)nc(NCCOCc4ccccc4)nc32)[C@H](O)[C@@H]1O	< 30	3.06	27.7	< 30	–
OC[C@H]1O[C@@H](n2cnc3c(NC4CCCC4)nc(NCCOCc4ccccc4)nc32)[C@H](O)[C@@H]1O	< 30	> 10	4.19	< 30	IC50 [10]: 78.8 µM
C[C@@H]1CC[C@H]2[C@@H](C)C(=O)O[C@@H]3O[C@@]4(C)CC[C@@H]1[C@]32OO4 [ARTEMISININ]	–	0.2	–	–	–
OC[C@H]1O[C@@H](n2cnc3c(NC4CCCC4)nc(NC4CC4)nc32)[C@H](O)[C@@H]1O	–	> 10	1.43	–	IC50 [5]: > 500 µM
OC[C@H]1O[C@@H](n2cnc3c(NCCC(c4ccccc4)c4ccccc4)nc(NCCC4CNc5ccccc54)nc32)[C@H](O)[C@@H]1O (stereo not given in full)	< 30	1.83	25.1	< 30	–
OC[C@H]1O[C@@H](n2cnc3c(NC45CC6CC(CC(C6)C4)C5)nc(N4CCCC4)nc32)[C@H](O)[C@@H]1O	–	6.2	34.1	–	–
OC[C@H]1O[C@@H](n2cnc3c(NC4CC4)nc(NC4CCCC4)nc32)[C@H](O)[C@@H]1O	–	> 10	1.84	–	IC50 [5]: > 500 µM
OC[C@H]1O[C@@H](n2cnc3c(NCc4cccc5ccccc45)nc(NCCC(c4ccccc4)c4ccccc4)nc32)[C@H](O)[C@@H]1O	–	1.76	24.1	–	–
OC[C@H]1O[C@@H](n2cnc3c(NC4CCCC4)nc(NC4CCCCCC4)nc32)[C@H](O)[C@@H]1O	–	6.79	3.06	–	IC50 [5]: 167 µM
OC[C@H]1O[C@@H](n2cnc3c(NCc4cccc(I)c4)nc(NCCC4CNc5ccccc54)nc32)[C@H](O)[C@@H]1O (stereo not given in full)	< 30	> 10	20	< 30	–
N=C(N)c1ccc(/N=N/Nc2ccc(C(=N)N)cc2)cc1 [DIMINAZENE]	–	–	–	–	IC50 [15]: 0.107 µM
OC[C@H]1O[C@@H](n2cnc3c(NCCC(c4ccccc4)c4ccccc4)nc(NCc4cccc5ccccc45)nc32)[C@H](O)[C@@H]1O	–	1.56	17.3	–	–
OC[C@H]1O[C@@H](n2cnc3c(NC4CCCCCC4)nc(NC4CCCCCC4)nc32)[C@H](O)[C@@H]1O	–	4.91	29.8	–	–
OC[C@H]1O[C@@H](n2cnc3c(NCCC(c4ccccc4)c4ccccc4)nc(NCCc4cnc[nH]4)nc32)[C@H](O)[C@@H]1O	< 30	8.17	71.5	< 30	–
CCCCNc1nc(NC2CCCC2)nc2c1ncn2[C@@H]1O[C@H](CO)[C@@H](O)[C@H]1O	–	> 10	0.64	–	IC50 [5]: > 500 µM; inhibition [11]: inactive; Ki [12]: 9 µM
OC[C@H]1O[C@@H](n2cnc3c(NC4CCCC4)nc(NC4CCCCC4)nc32)[C@H](O)[C@@H]1O	–	9.05	0.49	–	IC50 [5]: 228 µM
